Screens (PubChem BioAssay)
TbMetRS inhib: Trypanosoma brucei MetRS inhibition | purified T. brucei MetRS, ATP depletion, Kinase-Glo luminescence | inhibition, % at 11.9 µM | actives 0.4% (n = 360,000) | AID 624268;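 active = inhibition above a per-plate cutoff of the control wells' mean inhibition plus 3 SD, cut at about 5.5% in these data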;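 also: 0% = DMSO wells median and 100% = median of wells with control inhibitor compound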
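Assay system: T. brucei methionyl-tRNA synthetase, purified | Medium: HEPES buffer with MgCl2, KCl, DTT, spermine, BSA, pyrophosphatase | Compound: 11.9 µM single point | Incubation: 15 min enzyme-compound preincubation, 2 h reaction, 10 min detection, 25 °C | Measured by: Kinase-Glo luciferase luminescence reporting remaining unconsumed ATP | Measure: % inhibition normalized to control-well medians | Replication: Singlicate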
eIF4E-4G inh: blocks eIF4E binding to eIF4G; TR-FRET eIF4E-eIF4GI(517-606) binding, 2 h; P63073+Q04637; inhibition, % at 21.7 µM; AID 782; actives 0.37% (n = 220,000);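 also: 0% = full FRET control wells and 100% = background wells lacking eIF4GI fragment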
p97 inhibitor: human p97 ATPase inhibition. P55072. recombinant p97 ATPase, Kinase-Glo ATP luminescence, 3 h. inhibition, % at 8 µM. actives 0.42% (n = 220,000); in the data active = inhibition above about 15%;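 also: 0% = DMSO vehicle and 100% = wells lacking enzyme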
NCF1 inh: p47phox (human) inhibition. actives 0.53% (n = 220,000). inhibition, % at 24.7 µM. p47phox/p22phox peptide binding, fluorescence polarization, 2 h. P14598. AID 1274;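 also: 0% = p47phox with labelled peptide and 100% = labelled peptide alone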
Target sequence (P14598 whole entry, looked up): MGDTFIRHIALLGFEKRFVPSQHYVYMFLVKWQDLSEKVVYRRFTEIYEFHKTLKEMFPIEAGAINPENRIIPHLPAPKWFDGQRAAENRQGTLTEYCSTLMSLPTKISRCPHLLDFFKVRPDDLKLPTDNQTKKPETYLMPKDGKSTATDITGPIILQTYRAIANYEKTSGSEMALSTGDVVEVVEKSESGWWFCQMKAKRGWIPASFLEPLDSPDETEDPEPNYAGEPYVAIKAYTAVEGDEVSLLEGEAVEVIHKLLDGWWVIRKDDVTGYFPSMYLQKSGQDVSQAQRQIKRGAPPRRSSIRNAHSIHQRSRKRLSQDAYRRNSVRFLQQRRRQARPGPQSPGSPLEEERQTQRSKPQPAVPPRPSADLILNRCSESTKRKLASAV
14-3-3 Bad inh: disrupts binding of bovine 14-3-3 zeta to phospho-Bad peptide; P63103; TR-FRET 14-3-3zeta/Dy647-pBad peptide displacement, 1 h; inhibition, % at 21.7 µM; actives 0.71% (n = 220,000);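 active = inhibition above about 70%, limit read from the data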;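 also: 0% = full 14-3-3 plus peptide FRET controls and 100% = background without 14-3-3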
Target sequence (P63103 whole entry, looked up): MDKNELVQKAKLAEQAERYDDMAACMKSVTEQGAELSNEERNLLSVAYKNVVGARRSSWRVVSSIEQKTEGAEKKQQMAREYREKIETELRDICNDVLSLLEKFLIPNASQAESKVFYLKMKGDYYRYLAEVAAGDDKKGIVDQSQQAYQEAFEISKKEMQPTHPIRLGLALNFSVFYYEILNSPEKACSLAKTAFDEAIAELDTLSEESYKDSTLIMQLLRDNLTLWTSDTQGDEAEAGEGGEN
UBC9 SUMO inh: blocks human SUMOylation mediated by UBC9; P63279; HTRF SUMOylation assay, SAE1/SAE2 + UBC9, in vitro; inhibition, % at 35 µM; actives 0.36% (n = 290,000); AID 2006; in the data active = inhibition above about 50%, passing the limit was not always enough; inconclusive = no clear call, values can overlap the other calls
Numbers without * were called inactive; u = inconclusive; x = not tested or not shown; [ ] = another dose, or the depositor's remark. Compounds with a hit are over-represented: about 1.6% of the library has one in this group of screens.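 The calls were made as follows, unless noted: active = inhibition above about 30% (limit read from the data); inactive = the rest.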

SMILES | TbMetRS inhib | eIF4E-4G inh | p97 inhibitor | NCF1 inh | 14-3-3 Bad inh | UBC9 SUMO inh
COc1ccc(OC)c(NS(=O)(=O)Cc2ccccc2)c1 | x | 13.7 | 4.0 | 8.1 | 86.7*[fluorescence artefact?] | 7.9
CC(=O)c1sc(Nc2nc3cc4c(cc3s2)OCO4)nc1C | -0.4 | 19.4 | -0.6 | -1.0 | 87.7* | 24.0
CCc1ccc(OCC(=O)c2c(O)c3ccccc3oc2=O)cc1 | 1.3 | -0.2 | 2.0 | -23.0 | -4.2 | 6.9
COc1ccc(NC(=O)CS(=O)(=O)Cc2nc(-c3ccc(C)cc3)oc2C)cc1 | -0.1 | x | x | x | x | 9.3
Cc1cc(NC(=O)c2ccc(Cl)cc2)no1 | -0.5 | 2.6 | -4.3 | 48.0* | -4.8 | 13.3
CNC1=C(N(C(C)=O)c2ccc(Br)cc2)C(=O)c2ccccc2C1=O | 1.1 | 22.2 | 0.8 | -1.8 | 0.7 | 81.7*
CCCCOCCCNC(=O)C[C@@H]1C[C@@]2(C(=O)OC)CC(C)(C)CC=C2N(Cc2cccc3ccccc23)C1=O | -1.1 | x | x | x | x | x
O=C1c2cccc3cc([N+](=O)[O-])cc(c23)C(=O)N1CCN1CCCC1 | 0.4 | 13.2 | 3.4 | 2.8 | 29.7 | 28.0
Cc1ccc(/C=N\NC(=O)Cc2cccn2C)o1 | -0.2 | -1.0 | 4.9 | -4.9 | -5.3 | -0.8
COc1cccc(-c2cccc3c2NC(=O)C3(C)Cc2cccc(F)c2)c1 (centres undefined) | -0.8 | x | x | x | x | x
CCN(C[C@H]1N[C@@](Cc2ccccc2)(C(=O)OC)[C@H]2C(=O)N(C)C(=O)[C@@H]12)C(=O)NC(C)C | -0.2 | x | x | x | x | x
Nc1ccc2nc(CN3CCOCC3)[nH]c2c1 | -0.3 | -6.0 | -0.2 | -7.8 | 90.8* | 8.6
Cn1cccc1CC(=O)N/N=C/C=C/c1ccco1 | 0.5 | 6.8 | 4.8 | -14.7 | -4.5 | 80.0*
O=C(COC(=O)/C=C/c1cccc(Br)c1)Nc1ccc(Cl)cn1 | -0.3 | x | x | x | x | x
CCOC(=O)c1ccccc1NC(=O)c1c(F)c(F)c(F)c(F)c1F | -0.9 | 1.7 | 0.9 | -6.9 | 81.1* | -4.5
O=c1c2cc(N3CCOCC3)ccc2[nH]c(=S)n1Cc1ccco1 | -0.4 | x | x | -2.8 | x | 40.4
CCCCN(C)C(=O)c1ccc(Nc2nc(C(N)Cc3ccc(C(F)(F)F)cc3)cs2)nc1 (centres undefined) | 0.0 | x | x | x | x | x
CCOC(=O)c1ccc(-c2ccc(/C=N/NC(=O)Cc3nnc(N)s3)o2)cc1 | -0.2 | 0.7 | 3.0 | -23.6 | 5.2 | -27.8
C=CCc1c(C)nc(-c2ccccc2)nc1N/N=C(\C)c1ccc(N)cc1 | -0.8 | -0.3 | 3.8 | -0.8 | 74.2*[fluorescence artefact?] | 9.5
CCC1CCCCN1CCCNC(=O)CN1C(=O)COc2ccccc21 (centres undefined) | -0.1 | x | x | x | x | 11.9
Cn1cc([N+](=O)[O-])c(C(=O)Nc2cc(Oc3cccnc3)cc([N+](=O)[O-])c2)n1 | x | 2.4 | -0.7 | -15.4 | 74.4* | -11.5
O=S(=O)(O)c1cc(O)c2c(O)c(N=Nc3cc(Cl)ccc3O)c(S(=O)(=O)O)cc2c1 | 18.1* | x | x | x | x | -30.1
CN(C)CCNc1nc2sc3c(c2c(=O)n1-c1ccccc1)CCCCC3 | -0.2 | 79.0* | 3.8 | -10.6 | -6.8 | -9.4
CCN(CC)c1ccc2cc(C(=O)c3cccs3)c(=O)oc2c1 | -0.9 | x | x | x | x | x
Cc1nc(N2CCN(C(=O)c3ccco3)CC2)c2oc3ccccc3c2n1 | -0.5 | x | x | x | x | 11.1
SMILES | TbMetRS inhib | eIF4E-4G inh | p97 inhibitor | NCF1 inh | 14-3-3 Bad inh | UBC9 SUMO inh
Cc1cc(=O)oc2cc(OCC(=O)Nc3cccc(S(=O)(=O)N(C)C)c3)ccc12 | -0.6 | -0.6 | -3.2 | 31.0* | 24.6 | -1.0
Cc1ccc(S(=O)(=O)N2C[C@H]3C(=O)C[C@@H](c4ccccc4)N(S(C)(=O)=O)[C@H]3C[C@H]2c2ccccc2)cc1 | 0.3 | x | x | x | x | x
OCCN(Cc1ccccc1)Cc1cccc(Cl)c1Cl | -0.8 | 3.7 | -9.2 | -0.3 | 88.4* | 13.4
C(=NNc1ccc2ccccc2n1)c1ccccn1 | 2.0 | x | x | x | x | x
c1ccc(-c2nnc(CN3CCN(c4ccccc4)CC3)o2)cc1 | -0.5 | 1.4 | 1.5 | 0.7 | -5.8 | -3.3
CCN(CC)c1cc(Cl)c2nonc2c1N | 0.4 | 4.3 | 6.4 | -11.0 | -4.5 | 80.7
C#CCN1CCc2onc(-c3ccc(Br)cc3)c2C1=O | -0.4 | x | x | x | x | x
CNc1ccc(Oc2nc([N+](=O)[O-])nn2C)cc1 | 0.0 | 1.8 | 4.9 | -3.2 | -14.1 | 19.1
O=C(COc1ccc(-c2ccccc2)cc1)N1CCN(S(=O)(=O)Cc2ccccc2)CC1 | -1.0 | -0.1 | -0.8 | -2.2 | 4.6 | 4.6
COC(=O)c1cc(NC2c3ncccc3C(=O)N2Cc2ccccc2)cc(C(=O)OC)c1 (centres undefined) | -1.7 | 4.0 | -3.0 | 14.9 | 4.2 | -3.8
CC(=O)c1cccc(NC(=O)c2cc(S(=O)(=O)N3CCCCC3)ccc2N2CCOCC2)c1 | 0.1 | x | x | x | x | x
CCNc1nc(NC(C)C)nc(Oc2ccc(OCCOc3ccccc3)nn2)n1 | -0.9 | 57.5* | -0.7 | -3.4 | 5.3 | -3.4
CN=c1scc(-c2ccc([N+](=O)[O-])cc2)n1/N=C/c1ccco1 | 0.0 | -3.0 | 4.4 | -46.8 | -5.2 | 23.4
CC(Sc1ncccn1)C(=O)N1CCc2ccccc21 (centres undefined) | -0.5 | x | x | x | x | x
Cc1cccc2c(N=Nc3ccc(S(=O)(=O)Nc4ccc(Cl)cc4)cc3[N+](=O)[O-])c(O)[nH]c12 | -0.8 | 3.8 | 2.6 | -5.3 | -6.5 | 68.5*
COc1cccc(/C=N/NC(=O)C(=O)N/N=C/c2cccc(OC)c2O)c1O | 0.5 | -12.4 | -1.1 | -7.1 | 37.5 | 70.6*
COc1ccc(Cc2nnc(NC(=O)CS(=O)(=O)Cc3ccccc3)s2)cc1 | 0.4 | x | x | x | x | 0.7
O=C(N/N=C\C=C\c1ccc([N+](=O)[O-])o1)c1cccs1 | -0.1 | x | x | x | x | 50.8*
COc1ccc(/C=N/n2c(-c3cccs3)n[nH]c2=S)cc1 | -1.2 | 32.8* | -1.3 | -12.9 | -10.5 | -6.2
Cc1ccc(S(=O)(=O)N/N=C\c2ccc3c(c2)OCO3)cc1 | 0.2 | 14.1 | 15.9* | -44.8 | -14.8 | 23.9
O=C(N/N=C\c1ccc(F)cc1)c1csnn1 | -1.6 | 11.3 | x | -1.9 | 89.3* | -11.0
COc1cc(NC(=O)c2ccc(-c3ccc(F)c(F)c3)c3ccoc23)cc(OC)c1OC | -0.4 | x | x | x | x | x
Cc1ccc(-c2nc3cccnc3s2)cc1NC(=O)C1c2ccccc2Oc2ccccc21 | -0.6 | -12.6 | 3.5 | 33.3* | 78.1* | 15.0
O=C(NNc1cc(N2CCOCC2)nc(N2CCOCC2)n1)c1ccc(Cl)cc1Cl | -0.5 | 2.5 | 4.8 | -17.9 | -0.3 | 85.5*
O=C(Nc1cccc([N+](=O)[O-])c1)C1C2CC/C=C\CCC21 (centres undefined) | -0.4 | 3.1 | 4.8 | 137.6* | -3.1 | -2.2
COc1cc(CN2CCC(C(=O)NC3CCCC3)CC2)cc(Br)c1O | -0.6 | 3.8 | 8.1 | -16.0 | 29.8 | 13.2
Cc1cccc(NC(=O)CN2C(=O)N/C(=C/c3cc(C)n(-c4ccncc4)c3C)C2=O)c1 | -0.1 | 5.6 | 5.2 | 45.6* | 23.9 | -14.2
